From ChEMBL document CHEMBL4706532, “New Seco-DSP derivatives as potent chemosensitizers” (Eur J Med Chem, 2020)
Calls of active or inactive are those of the source. No cut-off for these calls is given here.

Organism: Homo sapiens
Experiment: Stimulation of human membrane P-gp ATPase activity at 0.5 mM using MgATP as substrate preincubated with enzyme for 5 mins followed by substrate addition and measured after 120 mins by ADP-Glo luminescence assay relative to control
Format: cell membranes
Details: time 125.0 min
Procedure, shortened: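 Reactions were started with 10 μL of 25 mM MgATP and run 120 min at 37 °C. ATP detection reagent was then added, and luminescence was read after about 20 min at room temperature (P-gp-Glo). Results are mean ± SD of three independent experiments.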
Molecule `CCc1cc(=O)c2ccc(OC(C)C)c(COC(=O)Cc3cc(OC)c(OC)c(OC)c3)c2o1` has a fold change (FC) of 1.2. Molecule `CCOc1ccc2c(=O)cc(CC)oc2c1COC(=O)/C=C/c1ccc(OC)cc1` has a fold change (FC) of 1.2. With `COc1ccc(CCN(C)CCCC(C#N)(c2ccc(OC)c(OC)c2)C(C)C)cc1OC` (configuration not stated) the fold change (FC) was 1.8. Work on `CCOc1ccc2c(=O)cc(CC)oc2c1COC(=O)/C=C/c1ccccc1` yielded a fold change (FC) of 1.2. Work on `CCOc1ccc2c(=O)cc(CC)oc2c1COC(=O)Cc1cc(OC)c(OC)c(OC)c1` yielded a fold change (FC) of 1.2.

Test system: not listed separately
Experiment: Cytotoxicity against human HOSEC cells assessed as reduction in cell viability at 10 uM incubated for 48 hrs by MTT assay
Format: cell-based
Details: hose
Procedure, shortened: (§1)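 Cells plated at 3~5 × 10^3 per well and allowed 24 h before exposure to compound or DMSO (negative control) for 48 h. A2780/T and KB-VIN were grown in DMEM/F12 with 10% FBS, and HUVEC, HOSEC and T29 in RPMI-1640 with 10% FBS, all at 37 °C under 5% CO₂. MTT was added for 4 h, formazan dissolved in DMSO and absorbance read at 490 nm. Inhibition was calculated relative to DMSO and blank.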
With `CCc1cc(=O)c2ccc(OC(C)C)c(COC(=O)Cc3cc(OC)c(OC)c(OC)c3)c2o1` the Activity was “Non-Toxic”. With `CCOc1ccc2c(=O)cc(CC)oc2c1COC(=O)/C=C/c1ccc(OC)cc1` the Activity was “Non-Toxic”. For `CCOc1ccc2c(=O)cc(CC)oc2c1COC(=O)/C=C/c1ccccc1`, the Activity was “Non-Toxic”. In the case of `CCOc1ccc2c(=O)cc(CC)oc2c1COC(=O)Cc1cc(OC)c(OC)c(OC)c1`, the Activity is reported as “Non-Toxic”.

Test system: not listed separately
Experiment: Reversal of multidrug resistance activity in P-gp overexpressing human A2780T cells assessed as potentiation of PTX-induced cytotoxicity by measuring reversal ratio at 200 nM incubated for 48 hrs in presence of paclitaxel by MTT assay
Details: not given
`CCc1cc(=O)c2ccc(OC(C)C)c(COC(=O)Cc3cc(OC)c(OC)c(OC)c3)c2o1` showed a Ratio of 1.05. `CCOc1ccc2c(=O)cc(CC)oc2c1COC(=O)/C=C/c1ccc(OC)cc1` showed a Ratio of 1.05. `CCOc1ccc2c(=O)cc(CC)oc2c1COC(=O)/C=C/c1ccccc1` showed a Ratio of 1.05. For `CCOc1ccc2c(=O)cc(CC)oc2c1COC(=O)Cc1cc(OC)c(OC)c(OC)c1`, the Ratio was 1.05.

Test system: not listed separately
Experiment: Cytotoxicity against human KB-VIN cells assessed as reduction in cell viability at 10 uM incubated for 48 hrs by MTT assay
Format: cell-based
Details: not given
Procedure, shortened: as §1
With `CCc1cc(=O)c2ccc(OC(C)C)c(COC(=O)Cc3cc(OC)c(OC)c(OC)c3)c2o1` the Activity was “Non-Toxic”. In the case of `CCOc1ccc2c(=O)cc(CC)oc2c1COC(=O)/C=C/c1ccc(OC)cc1`, the Activity is reported as “Non-Toxic”. With `CCOc1ccc2c(=O)cc(CC)oc2c1COC(=O)/C=C/c1ccccc1` the Activity was “Non-Toxic”. For `CCOc1ccc2c(=O)cc(CC)oc2c1COC(=O)Cc1cc(OC)c(OC)c(OC)c1`, the Activity was “Non-Toxic”.

Test system: not listed separately
Experiment: Cytotoxicity against human T29 cells assessed as reduction in cell viability at 10 uM incubated for 48 hrs by MTT assay
Format: cell-based
Details: t29, 48 h
Procedure, shortened: as §1
For `CCc1cc(=O)c2ccc(OC(C)C)c(COC(=O)Cc3cc(OC)c(OC)c(OC)c3)c2o1`, the Activity was “Non-Toxic”. With `CCOc1ccc2c(=O)cc(CC)oc2c1COC(=O)/C=C/c1ccc(OC)cc1` the Activity was “Non-Toxic”. For `CCOc1ccc2c(=O)cc(CC)oc2c1COC(=O)/C=C/c1ccccc1`, the Activity was “Non-Toxic”. In the case of `CCOc1ccc2c(=O)cc(CC)oc2c1COC(=O)Cc1cc(OC)c(OC)c(OC)c1`, the Activity is reported as “Non-Toxic”.

Test system: not listed separately
Experiment: Reversal of multidrug resistance activity in human A2780/CDDP cells assessed as potentiation of CDDP-induced cytotoxicity by measuring reversal ratio at 10 uM incubated for 48 hrs in presence of CDDP by MTT assay
Format: functional
Details: not given
Procedure, shortened: (§2)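 Resistant cells were plated at 3~5 × 10^3 per well, given 24 h, then co-treated with test compound plus a range of anticancer drug concentrations (PTX for A2780/T, VCR for KB-VIN, cisplatin for A2780/CDDP) or DMSO for 48 h. Read-out was by MTT, 4 h at 37 °C, with absorbance at 490 nm. Reversal ratio = IC50 (drug alone) / IC50 (drug with compound).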
Molecule `CCOc1ccc2c(=O)cc(CC)oc2c1COC(=O)/C=C/c1ccc(OC)cc1` has a Ratio of 0.88. `CCOc1ccc2c(=O)cc(CC)oc2c1COC(=O)/C=C/c1ccccc1` showed a Ratio of 0.92. `CCOc1ccc2c(=O)cc(CC)oc2c1COC(=O)Cc1cc(OC)c(OC)c(OC)c1` showed a Ratio of 0.97.

Test system: A2780T
Experiment: Inhibition of P-gp mediated multidrug resistance activity in human A2780T cells assessed as increase in intracellular DOX accumulation at 10 uM incubated for 4 hrs in presence of doxorubicin by fluorescence microsocopy
Format: cell-based
Details: not given
Procedure, shortened: (§3)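 A2780/T cells were seeded at about 5×10^5 per well and left 24 h. […] Cells were washed three times with ice-cold PBS and resuspended in cold PBS. DOX autofluorescence was measured by flow cytometry and by fluorescence/confocal microscopy. Data are given as mean ± SD.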
In the case of `CCc1cc(=O)c2ccc(OC(C)C)c(COC(=O)Cc3cc(OC)c(OC)c(OC)c3)c2o1`, the inhibition is reported as “Active”. In the case of `CCOc1ccc2c(=O)cc(CC)oc2c1COC(=O)/C=C/c1ccc(OC)cc1`, the inhibition is reported as “Active”. For `COc1ccc(CCN(C)CCCC(C#N)(c2ccc(OC)c(OC)c2)C(C)C)cc1OC` (configuration not stated), the inhibition was “Active”. With `CCOc1ccc2c(=O)cc(CC)oc2c1COC(=O)/C=C/c1ccccc1` the inhibition was “Active”. With `CCOc1ccc2c(=O)cc(CC)oc2c1COC(=O)Cc1cc(OC)c(OC)c(OC)c1` the inhibition was “Active”.

Test system: A2780/Taxol
Experiment: Decrease in P-gp expression in human A2780T cells at 10 uM incubated for 48 hrs by western blot analysis
Format: functional, cell-based
Details: not given
Procedure, shortened: (§4)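 A2780/T cells (about 5×10^5 per well) were allowed 24 h, then treated with compound at 10 µM for 48 h at 37 °C. Cells were lysed in RIPA buffer with 1 mM PMSF. Lysates (20 µg protein) were run on 12% SDS-PAGE and transferred to PVDF. Blots were blocked in 3% BSA and probed overnight at 4 °C with anti-P-gp or GAPDH antibody (1:1000), then with HRP secondary (1:10000) for 1 h. Detection was by ECL with densitometry.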
In the case of `CCc1cc(=O)c2ccc(OC(C)C)c(COC(=O)Cc3cc(OC)c(OC)c(OC)c3)c2o1`, the inhibition is reported as “inactive”. For `CCOc1ccc2c(=O)cc(CC)oc2c1COC(=O)/C=C/c1ccc(OC)cc1`, the inhibition was “inactive”. In the case of `CCOc1ccc2c(=O)cc(CC)oc2c1COC(=O)/C=C/c1ccccc1`, the inhibition is reported as “inactive”. With `CCOc1ccc2c(=O)cc(CC)oc2c1COC(=O)Cc1cc(OC)c(OC)c(OC)c1` the inhibition was “inactive”.

Test system: HUVEC
Experiment: Cytotoxicity against human HUVEC cells assessed as reduction in cell viability at 10 uM incubated for 48 hrs by MTT assay
Format: cell-based
Details: not given
Procedure, shortened: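 Cells plated at 3~5 × 10^3 per well and allowed 24 h before exposure to compound or DMSO (negative control) for 48 h. MTT was added for 4 h, formazan dissolved in DMSO and absorbance read at 490 nm. Inhibition was calculated relative to DMSO and blank.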
In the case of `CCc1cc(=O)c2ccc(OC(C)C)c(COC(=O)Cc3cc(OC)c(OC)c(OC)c3)c2o1`, the Activity is reported as “Non-Toxic”. For `CCOc1ccc2c(=O)cc(CC)oc2c1COC(=O)/C=C/c1ccc(OC)cc1`, the Activity was “Non-Toxic”. With `CCOc1ccc2c(=O)cc(CC)oc2c1COC(=O)/C=C/c1ccccc1` the Activity was “Non-Toxic”. In the case of `CCOc1ccc2c(=O)cc(CC)oc2c1COC(=O)Cc1cc(OC)c(OC)c(OC)c1`, the Activity is reported as “Non-Toxic”.

Test system: not listed separately
Experiment: Reversal of multidrug resistance activity in P-gp overexpressing human A2780T cells assessed as potentiation of PTX-induced cytotoxicity by measuring reversal ratio at 10 uM incubated for 48 hrs in presence of paclitaxel by MTT assay
Format: functional, A2780/Taxol
Details: not given
Procedure, shortened: as §2
Molecule `CCc1cc(=O)c2ccc(OC(C)C)c(COC(=O)Cc3cc(OC)c(OC)c(OC)c3)c2o1` has a Ratio of 576. In the case of `CCOc1ccc2c(=O)cc(CC)oc2c1COC(=O)/C=C/c1ccc(OC)cc1`, the Ratio is reported as greater than 1471. In the case of `CCOc1ccc2c(=O)cc(CC)oc2c1COC(=O)/C=C/c1ccccc1`, the Ratio is reported as 503. `CCOc1ccc2c(=O)cc(CC)oc2c1COC(=O)Cc1cc(OC)c(OC)c(OC)c1` showed a Ratio of 677.

Test system: not listed separately
Experiment: Reversal of multidrug resistance activity in P-gp overexpressing human A2780T cells assessed as potentiation of PTX-induced cytotoxicity by measuring reversal ratio at 1 uM incubated for 48 hrs in presence of paclitaxel by MTT assay
Format: functional, A2780/Taxol
Details: not given
Procedure, shortened: as §2
With `CCc1cc(=O)c2ccc(OC(C)C)c(COC(=O)Cc3cc(OC)c(OC)c(OC)c3)c2o1` the Ratio was 3.97. Molecule `CCOc1ccc2c(=O)cc(CC)oc2c1COC(=O)/C=C/c1ccc(OC)cc1` has a Ratio of 128. Work on `CCOc1ccc2c(=O)cc(CC)oc2c1COC(=O)/C=C/c1ccccc1` yielded a Ratio of 4.24. Work on `CCOc1ccc2c(=O)cc(CC)oc2c1COC(=O)Cc1cc(OC)c(OC)c(OC)c1` yielded a Ratio of 4.13.

Test system: A2780/Taxol
Experiment: Cytotoxicity against human A2780T cells assessed as reduction in cell viability at 10 uM incubated for 48 hrs by MTT assay
Format: cell-based
Details: not given
Procedure, shortened: as §1
In the case of `CCc1cc(=O)c2ccc(OC(C)C)c(COC(=O)Cc3cc(OC)c(OC)c(OC)c3)c2o1`, the Activity is reported as “Non-Toxic”. In the case of `CCOc1ccc2c(=O)cc(CC)oc2c1COC(=O)/C=C/c1ccc(OC)cc1`, the Activity is reported as “Toxic”. In the case of `CCOc1ccc2c(=O)cc(CC)oc2c1COC(=O)/C=C/c1ccccc1`, the Activity is reported as “Non-Toxic”. In the case of `CCOc1ccc2c(=O)cc(CC)oc2c1COC(=O)Cc1cc(OC)c(OC)c(OC)c1`, the Activity is reported as “Non-Toxic”.

Test system: not listed separately
Experiment: Reversal of multidrug resistance activity in P-gp overexpressing human KB-VIN cells assessed as potentiation of VCR-induced cytotoxicity by measuring reversal ratio at 10 uM incubated for 48 hrs in presence of VCR by MTT assay
Format: functional
Details: not given
Procedure, shortened: as §2
With `CCc1cc(=O)c2ccc(OC(C)C)c(COC(=O)Cc3cc(OC)c(OC)c(OC)c3)c2o1` the Ratio was 604. Molecule `CCOc1ccc2c(=O)cc(CC)oc2c1COC(=O)/C=C/c1ccc(OC)cc1` has a Ratio of 299. Molecule `CCOc1ccc2c(=O)cc(CC)oc2c1COC(=O)/C=C/c1ccccc1` has a Ratio of 633. With `CCOc1ccc2c(=O)cc(CC)oc2c1COC(=O)Cc1cc(OC)c(OC)c(OC)c1` the Ratio was 628.

Test system: A2780/Taxol
Experiment: Increase in P-gp expression in human A2780T cells at 10 uM incubated for 48 hrs by western blot analysis
Format: functional, cell-based
Details: not given
Procedure, shortened: as §4
For `CCc1cc(=O)c2ccc(OC(C)C)c(COC(=O)Cc3cc(OC)c(OC)c(OC)c3)c2o1`, the Activity was “inactive”. In the case of `CCOc1ccc2c(=O)cc(CC)oc2c1COC(=O)/C=C/c1ccc(OC)cc1`, the Activity is reported as “inactive”. With `CCOc1ccc2c(=O)cc(CC)oc2c1COC(=O)/C=C/c1ccccc1` the Activity was “inactive”. With `CCOc1ccc2c(=O)cc(CC)oc2c1COC(=O)Cc1cc(OC)c(OC)c(OC)c1` the Activity was “inactive”.

Test system: A2780T
Experiment: Inhibition of P-gp mediated multidrug resistance activity in human A2780T cells assessed as increase in intracellular DOX accumulation at 10 uM incubated for 4 hrs in presence of doxorubicin by flow cytometry
Format: cell-based
Details: not given
Procedure, shortened: as §3
With `CCc1cc(=O)c2ccc(OC(C)C)c(COC(=O)Cc3cc(OC)c(OC)c(OC)c3)c2o1` the inhibition was “Active”. In the case of `CCOc1ccc2c(=O)cc(CC)oc2c1COC(=O)/C=C/c1ccc(OC)cc1`, the inhibition is reported as “Active”. In the case of `COc1ccc(CCN(C)CCCC(C#N)(c2ccc(OC)c(OC)c2)C(C)C)cc1OC` (configuration not stated), the inhibition is reported as “Active”. With `CCOc1ccc2c(=O)cc(CC)oc2c1COC(=O)/C=C/c1ccccc1` the inhibition was “Active”. With `CCOc1ccc2c(=O)cc(CC)oc2c1COC(=O)Cc1cc(OC)c(OC)c(OC)c1` the inhibition was “Active”.
